HKDC1 inh – blocks human hexokinase HKDC1 activity; recombinant HKDC1, G6PDH/diaphorase resazurin coupled fluorescence; inhibition, % at 20 µM; 0.16% of 340,000 active;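 active means inhibition above about 35% when tested at 20 µM, limit read from the data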;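 further: plate controls were DMSO wells with enzyme for no effect and DMSO wells lacking enzyme for full effect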
Target sequence (Q2TB90 whole entry, looked up): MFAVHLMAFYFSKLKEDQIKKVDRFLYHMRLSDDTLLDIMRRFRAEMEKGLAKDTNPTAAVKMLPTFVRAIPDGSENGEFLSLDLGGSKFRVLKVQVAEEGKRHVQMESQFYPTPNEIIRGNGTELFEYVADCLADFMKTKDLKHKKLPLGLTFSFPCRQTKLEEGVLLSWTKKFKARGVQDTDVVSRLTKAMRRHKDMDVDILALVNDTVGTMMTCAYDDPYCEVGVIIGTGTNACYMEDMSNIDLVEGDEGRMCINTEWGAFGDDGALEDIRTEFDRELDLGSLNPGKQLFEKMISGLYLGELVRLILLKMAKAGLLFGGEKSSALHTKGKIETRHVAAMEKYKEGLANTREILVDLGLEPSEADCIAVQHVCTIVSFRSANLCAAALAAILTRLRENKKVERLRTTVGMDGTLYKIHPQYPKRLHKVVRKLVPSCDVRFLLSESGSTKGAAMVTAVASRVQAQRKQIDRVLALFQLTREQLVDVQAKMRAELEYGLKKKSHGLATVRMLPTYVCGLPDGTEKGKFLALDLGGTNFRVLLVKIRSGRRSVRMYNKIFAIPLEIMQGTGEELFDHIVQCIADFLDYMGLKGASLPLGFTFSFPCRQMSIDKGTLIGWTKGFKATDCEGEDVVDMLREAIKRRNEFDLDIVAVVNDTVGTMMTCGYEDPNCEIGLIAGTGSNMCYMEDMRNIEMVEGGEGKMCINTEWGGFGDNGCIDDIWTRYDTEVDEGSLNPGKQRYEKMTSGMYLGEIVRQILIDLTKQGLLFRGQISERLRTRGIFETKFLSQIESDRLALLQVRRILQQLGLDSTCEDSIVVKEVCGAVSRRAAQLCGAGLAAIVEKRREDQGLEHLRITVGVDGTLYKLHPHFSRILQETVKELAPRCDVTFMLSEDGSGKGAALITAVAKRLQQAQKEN
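Test system: HK5 enzyme. Quantity: 5 µg/mL HK5 final. Reagent: glucose and ATP substrates. Schedule: 90 min reaction incubation at room temperature, dark. Technique: resazurin-to-resorufin fluorescence via G6PDH and diaphorase coupling, 525/613 nm. Control set: DMSO wells with and without enzyme mix.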
Granule exo inh – lytic granule exocytosis inhibition; TALL-104 LAMP-1 surface exposure, flow cytometry; cells stimulated with thapsigargin and PMA; inhibition, % at 10 µM; 0.66% of 360,000 active; AID 651702;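 active means inhibition above about 55%, limit read from the data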
PfG6PD inh – PfG6PD (Plasmodium falciparum) enzyme inhibition; PfGluPho enzyme, NADPH resazurin-diaphorase fluorescence; inhibition, % at 20 µM; 0.78% of 350,000 active;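 active means inhibition reaching at least a set limit at 20 µM in the primary screen, cut at about 59% in these data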;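 further: 0% = DMSO wells with substrate and 100% = DMSO wells lacking glucose-6-phosphate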
ABHD5 PLIN5 PPI – inhibitors of human ABHD5-perilipin-5 interaction; AID 602281; Split G. princeps luciferase complementation, luminescence, 4 h; 0.78% of 360,000 active; inhibition, % at 4 µM;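 active means inhibition above the mean inhibition across every tested compound plus 3 SD, cut at about 22% in these data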;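 further: 0% = DMSO only wells and the 100% control is not disclosed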
PfG6PD confirm – confirmation of Plasmodium falciparum G6PD inhibitors; inhibition, % at 20 µM; 34% of 2,400 active; recombinant PfGluPho, NADPH-diaphorase-resazurin fluorescence; shares compounds with PfG6PD inh;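 active means inhibition of at least 50% at 20 µM in any single replicate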;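 further: 0% = DMSO with substrate and 100% = DMSO lacking glucose-6-phosphate substrate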
Diaph ctr 10uM – counter-screen for P. falciparum G6PD inhibitors: diaphorase inhibitors, oxidizers. 39% of 820 active. diaphorase-coupled resazurin reduction, fluorescence, NADPH 10 uM. inhibition, % at 20 µM. shares compounds with PfG6PD inh;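 active means average inhibition reaching 50% or more with the compound at 20 µM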;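 further: resorufin red fluorescence formed as diaphorase reduces resazurin using NADPH; 0% = DMSO with enzyme and 100% = DMSO without enzyme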
Diaphorase 30uM – inhibits diaphorase or oxidizes, flagging false PfG6PD hits. shares compounds with PfG6PD inh. Diaphorase/resazurin coupled assay, resorufin fluorescence, 30 uM NADPH. inhibition, % at 20 µM. 29% of 820 active;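 active means inhibition averaging 50% or more, tested at 20 µM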;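 further: 0% = DMSO with enzyme and 100% = DMSO wells lacking diaphorase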
Starred values were filed as active, the others as inactive; nt = no result shown. Rows were chosen to be rich in hits. Some 2.2% of all compounds tested hit in one or more screens of this group.

SMILES	HKDC1 inh	Granule exo inh	PfG6PD inh	ABHD5 PLIN5 PPI	PfG6PD confirm	others
O=[N+]([O-])c1ccc(CN2CC(N3CCC(Cc4ccccc4)CC3)CS2(=O)=O)cc1 (configuration not stated)	nt	-0.1	15.0	5.1	nt
O=C(NCc1cc([N+](=O)[O-])ccc1O)c1cccnc1Sc1ccccc1Cl	-0.5	-7.7	-23.3	9.7	nt
CC1(C)CC2(CCCN(CC(O)(c3ccccc3)c3ccccc3)C2)CCO1 (configuration not stated)	9.8	14.8	-2.8	-3.1	nt
COc1ccc(Nc2ccc(OC)cc2)cc1	8.7	10.2	63.8*	-12.4	25.2
CCOc1ccc(NC(=O)CSc2ccc(-c3cccnc3)nn2)cc1	9.9	2.8	7.5	1.8	nt
CCOc1ccc2oc(C(=O)N3CCN(c4ccccn4)CC3)c(C)c2c1	-7.8	3.8	-0.2	-3.3	nt
O=C1O/C(=C/c2ccccc2)c2ccccc21	-6.6	0.4	19.8	-3.4	nt
COc1ccccc1CNC(=O)[C@@H](NC(=O)C1CCN(C(=O)[C@@H]2CCCN2)CC1)C(C)C	-6.6	1.8	5.3	1.2	nt
C#CCOCCOCCOCCNc1nc(N2CCN(C(=O)CCCCCCCCCCNC(=O)[C@H](CCCCN)n3cc(CCO)nn3)CC2)nc(N2CCN(C(=O)CCCCCCCCCCNC(=O)[C@H](CCCCN)n3cc(CCO)nn3)CC2)n1	-9.8	-2.9	68.4*	29.3*	23.1
C(=N\NC1=Nc2cccc3cccc1c23)/c1ccccn1	0.2	0.9	65.3*	5.5	13.7
Cc1cccn2c(=O)c3cc(C(=O)NC4CCCC4)c(=N)n(Cc4ccc(F)cc4)c3nc12	1.7	2.9	63.5*	3.4	-9.7
CSCc1c(C(=O)Nc2ccc3c(c2)OCO3)oc2ccccc12	4.2	2.7	67.9*	-11.1	2.6
CCOC(=O)c1ccc(NC(=O)c2cc3ccccc3o2)cc1	-1.0	-1.0	67.2*	-10.4	-15.6
Cc1ccc(S(=O)(=O)/N=C/N(C)C)cc1	-7.0	2.5	-5.0	-6.8	nt
NC(=O)C1CCN(CC(=O)Nc2ccccc2Sc2ccc(Cl)cc2)CC1	-7.7	3.0	65.5*	5.8	40.4
O=[N+]([O-])c1cc(Cl)ccc1N1CCCC1	-13.8	0.7	-11.2	-9.4	nt
COc1ccc2c(c1)-c1ccccc1S(=O)(=O)N(C)C2	-2.3	-1.2	50.6	-0.6	nt
Nc1c(C(=O)OCC2CCCO2)c2nc3ccccc3nc2n1C1CCCC1 (configuration not stated)	7.4	0.7	48.6	-3.6	20.2
CC1(C)Nc2ccc(O)cc2-c2c1ssc2=S	12.4	-0.7	72.0*	-18.9	54.5*	Diaph ctr 10uM=0.2;Diaphorase 30uM=9.7
Cc1ccc(N2C(=O)c3ccccc3C2=O)cc1	-0.4	-2.3	3.7	-2.9	nt
O=C1CCCC(=O)C1C(c1ccc(Cl)cc1)C1C(=O)CCCC1=O	5.0	-5.5	77.3*	3.5	47.4
COc1ccc(N)cc1-n1c(C)ccc1C	14.2	1.8	78.2*	3.6	12.9
CCOc1ccc(NC(=O)c2cc3ccccc3cc2OC)cc1	-1.0	-0.3	10.8	8.7	nt
O=C(Nc1nnc(S(=O)(=O)N2CCCC2)s1)c1cccc([N+](=O)[O-])c1	6.1	7.8	97.3*	-7.4	76.7*	Diaph ctr 10uM=50.1*;Diaphorase 30uM=49.5
CCC(C)c1ccccc1O (configuration not stated)	-1.2	-1.9	25.5	-2.6	nt
SMILES	HKDC1 inh	Granule exo inh	PfG6PD inh	ABHD5 PLIN5 PPI	PfG6PD confirm	others
Oc1c(Cl)cc(Cl)c2cccnc12	-4.2	3.4	1.4	-3.2	nt
Cc1cccc(Sc2ccc([N+](=O)[O-])cc2[N+](=O)[O-])n1	-1.2	0.0	64.3*	-2.7	19.9
O=C(CC(=O)N/N=C/c1c(F)cccc1Cl)NCc1ccccc1	-1.6	nt	77.4*	nt	67.1*	Diaph ctr 10uM=62.4*;Diaphorase 30uM=51.7*
COc1ccccc1CC(=O)NC1CCCc2ccccc21 (configuration not stated)	8.9	-0.1	-15.1	-5.4	nt
Nc1cc(Cl)ccc1C(=O)OCC(=O)NCC1CCCO1 (configuration not stated)	6.7	-3.4	-20.8	-9.2	nt
O=C(Nc1nnc(S(=O)(=O)N2CCCCC2)s1)c1cccc(Br)c1	2.4	8.1	99.7*	-3.3	60.7*	Diaph ctr 10uM=69.4*;Diaphorase 30uM=46.1
CN(C(=O)c1cc(-c2ccc3c(c2)OCO3)on1)c1ccccc1	-1.1	7.2	7.9	-5.1	nt
CCOc1ccccc1NS(=O)(=O)c1c(C)noc1C	0.0	-1.5	63.2*	1.1	54.4*	Diaph ctr 10uM=45.4;Diaphorase 30uM=33.9
FC(F)Sc1ccc(N=C2NN=C(c3ccc4c(c3)OCCO4)CS2)cc1	-101.0	-1.6	15.7	-28.2	nt
COc1cccc(CN(C(=O)c2cccs2)C2CCS(=O)(=O)C2)c1 (configuration not stated)	3.4	-2.6	-26.0	-2.0	nt
CCc1ccccc1N1CSC2=C(C#N)C(c3ccccc3F)CC(=O)N2C1 (configuration not stated)	13.4	-5.2	74.1*	-5.7	51.0*	Diaph ctr 10uM=-16.8;Diaphorase 30uM=-12.5
O=C(CCl)NCCN1C(=O)S/C(=C\c2cccnc2)C1=O	1.3	0.1	72.1*	8.4	66.4*	Diaph ctr 10uM=-29.2;Diaphorase 30uM=-8.7
O=C(O)c1ccc(S(=O)(=O)c2ccccc2C(=O)O)c([N+](=O)[O-])c1	-1.8	-6.2	11.6	3.3	nt
O=C(Nc1ccc2c(c1)Cc1ccccc1-2)c1cc2ccccc2o1	-6.4	-2.4	-9.3	1.1	nt
CC(NC(=O)CN1C(=O)NC2(CCCCC2)C1=O)c1ccc(S(N)(=O)=O)cc1 (configuration not stated)	0.8	8.1	4.2	11.2	nt
Cc1ccnc(NC(=O)c2sc3ccccc3c2Cl)c1	-12.6	-4.6	7.8	5.1	nt
CC1(C)CC(=O)C2=C(C1)NC1=C(C(=O)c3ccccc31)C2c1ccc(Cl)cc1 (configuration not stated)	8.8	8.0	67.6*	-3.6	14.1
CCNC(=O)NC(=O)COC(=O)c1ccccc1SCC(=O)NC(=O)NCC	-1.4	-1.0	59.4*	-6.6	32.3
CCCOc1ccc(N)cc1N	26.4	22.8	115.4*	-40.6	69.6*	Diaph ctr 10uM=51.7*;Diaphorase 30uM=50.6*
Cn1cc(S(=O)(=O)CC(=O)N2CCc3ccccc32)c2ccccc21	0.9	-0.4	74.3*	8.6	53.4*	Diaph ctr 10uM=48.8;Diaphorase 30uM=45.6
COc1cc(OC)cc(C(=O)NCCCNC(=O)c2ccccn2)c1	-5.0	-1.5	4.1	3.2	nt
Cc1ccc(S(=O)(=O)Nc2ccc(Br)cc2C(NCC(=O)O)c2ccccc2)cc1 (configuration not stated)	0.8	-5.7	-31.6	1.7	nt
COc1ccc(Br)cc1/C=N/NC(=O)CNC(=O)C1COc2ccccc2O1 (configuration not stated)	11.5	2.0	119.1*	-4.2	102.7*	Diaph ctr 10uM=97.0*;Diaphorase 30uM=76.5*
COc1ccc2c(c1)CC/C(=C\Nc1ccc3c(c1)OCO3)C2=O	19.8	101.0*	73.5*	-7.0	56.9*	Diaph ctr 10uM=3.0;Diaphorase 30uM=9.6
CC(=O)c1cccc(NC(=O)Cc2cccs2)c1	-0.2	-3.5	1.0	-3.0	nt
COc1ccc(/C=C/c2nc3ccccc3n2C)cc1	-4.7	-0.6	72.7*	7.5	56.4*	Diaph ctr 10uM=49.8;Diaphorase 30uM=44.1
Brc1cccc(-c2nnc(SCc3nc4ccccc4[nH]3)o2)c1	-3.6	-1.9	60.1*	-0.7	13.1
Cc1ccsc1/C=N\NC(=O)CC(=O)NCc1ccccc1	8.0	3.6	86.2*	0.5	72.8*	Diaph ctr 10uM=60.8*;Diaphorase 30uM=40.9

From PubChem
